Measured values from ChEMBL document CHEMBL5724801, “EUbOPEN Chemogenomics Library - Multiplex” (2024).
Values joined by “and” are separate entries in the source; they are usually repeats but may differ in a detail not shown here. Identical values can stand only once.

System: U2OS
Assay: Multiplex assay against U2OS
Assay type: toxicity, cell-based
Settings: human
In short: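 Four dyes were applied at seeding to live cells: Hoechst33342, BioTracker Green Microtubule Cytoskeleton Dye, MitoTracker Red and Annexin V Alexa Fluor 680. Imaging after compound addition used a CQ1 microscope at 37°C and 5% CO2. CellPathfinder machine-learning gating then sorted cells into Hoechst high-intensity objects or normal cells, normal cells into healthy, pyknosed or fragmented nuclei, and pyknosed cells into mitotic or apoptotic, with tubulin, mitochondrial-mass and membrane-permeability phenotypes given as per cents of healthy-nucleus cells.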

[1] = 12 h, 1 µM, compound concentration 1 uM
[2] = 12 h, 10 µM, compound concentration 10 uM
[3] = 24 h, 1 µM, compound concentration 1 uM
[4] = 24 h, 10 µM, compound concentration 10 uM
[5] = 48 h, 1 µM, compound concentration 1 uM
[6] = 48 h, 10 µM, compound concentration 10 uM

O=C(O)C(F)(F)F.O=C1NC(=O)/C(=C/c2c[nH]c(=O)c(-c3ccc(N4CCNCC4)nc3)c2)S1
Population Apoptotic (%) [1]: 42.86% and 38.46%
Population Fragmented Nuclei (%) [1]: 1.89% and 1.93%
Population Healthy Nuclei (%) [1]: 92.45% and 85.51%
Population Hoechst High Intensity Objects (%) [1]: 0%
Population Membrane Permeable-Phenotype (%) [1]: 0.29% and 4.52%
Population Mitochondria Different-Phenotype (%) [1]: 0.29% and 6.21%
Population Mitotic Cells (%) [1]: 57.14% and 61.54%
Population Normal (%) [1]: 100%
Population Pyknosed Nuclei (%) [1]: 5.66% and 12.56%
Population Tubulin-Different-Phenotype (%) [1]: 0.58% and 2.82%
Total Cell Count [1]: 371 and 207
Population Apoptotic (%) [2]: 25% and 60%
Population Fragmented Nuclei (%) [2]: 1.57% and 2.75%
Population Healthy Nuclei (%) [2]: 90.03% and 86.26%
Population Hoechst High Intensity Objects (%) [2]: 0%
Population Membrane Permeable-Phenotype (%) [2]: 2.62% and 4.46%
Population Mitochondria Different-Phenotype (%) [2]: 0.29% and 5.73%
Population Mitotic Cells (%) [2]: 75% and 40%
Population Normal (%) [2]: 100%
Population Pyknosed Nuclei (%) [2]: 8.4% and 10.99%
Population Tubulin-Different-Phenotype (%) [2]: 1.17% and 1.27%
Total Cell Count [2]: 381 and 182
Population Apoptotic (%) [3]: 38.46% and 27.27%
Population Fragmented Nuclei (%) [3]: 0.79% and 0.38%
Population Healthy Nuclei (%) [3]: 94.08% and 86.92%
Population Hoechst High Intensity Objects (%) [3]: 0%
Population Membrane Permeable-Phenotype (%) [3]: 0.42% and 3.98%
Population Mitochondria Different-Phenotype (%) [3]: 0.21% and 3.98%
Population Mitotic Cells (%) [3]: 61.54% and 72.73%
Population Normal (%) [3]: 100%
Population Pyknosed Nuclei (%) [3]: 5.13% and 12.69%
Population Tubulin-Different-Phenotype (%) [3]: 0.42% and 1.33%
Total Cell Count [3]: 507 and 260
Population Apoptotic (%) [4]: 40.62% and 57.89%
Population Fragmented Nuclei (%) [4]: 2.9% and 4.85%
Population Healthy Nuclei (%) [4]: 90.91% and 86.78%
Population Hoechst High Intensity Objects (%) [4]: 0%
Population Membrane Permeable-Phenotype (%) [4]: 3.19% and 4.06%
Population Mitochondria Different-Phenotype (%) [4]: 0.21% and 4.57%
Population Mitotic Cells (%) [4]: 59.38% and 42.11%
Population Normal (%) [4]: 100%
Population Pyknosed Nuclei (%) [4]: 6.19% and 8.37%
Population Tubulin-Different-Phenotype (%) [4]: 1.49% and 0.51%
Total Cell Count [4]: 517 and 227
Population Apoptotic (%) [5]: 51.47% and 41.86%
Population Fragmented Nuclei (%) [5]: 2% and 1.49%
Population Healthy Nuclei (%) [5]: 90.84% and 89.38%
Population Hoechst High Intensity Objects (%) [5]: 0%
Population Membrane Permeable-Phenotype (%) [5]: 0.93% and 3.09%
Population Mitochondria Different-Phenotype (%) [5]: 0.12% and 2.14%
Population Mitotic Cells (%) [5]: 48.53% and 58.14%
Population Normal (%) [5]: 100%
Population Pyknosed Nuclei (%) [5]: 7.16% and 9.13%
Population Tubulin-Different-Phenotype (%) [5]: 1.04% and 1.66%
Total Cell Count [5]: 950 and 471
Population Apoptotic (%) [6]: 38.82% and 45.95%
Population Fragmented Nuclei (%) [6]: 2.93% and 2.98%
Population Healthy Nuclei (%) [6]: 88.48% and 87.84%
Population Hoechst High Intensity Objects (%) [6]: 0.1% and 0%
Population Membrane Permeable-Phenotype (%) [6]: 1.48% and 3.39%
Population Mitochondria Different-Phenotype (%) [6]: 0% and 1.98%
Population Mitotic Cells (%) [6]: 61.18% and 54.05%
Population Normal (%) [6]: 99.9% and 100%
Population Pyknosed Nuclei (%) [6]: 8.59% and 9.18%
Population Tubulin-Different-Phenotype (%) [6]: 0.68% and 1.69%
Total Cell Count [6]: 991 and 403

O=C(Nc1c[nH]nc1-c1nc2cc(CN3CCOCC3)ccc2[nH]1)NC1CC1 [AT-9283]
Population Apoptotic (%) [1]: 27.91% and 52.63%
Population Fragmented Nuclei (%) [1]: 2.75% and 2.61%
Population Healthy Nuclei (%) [1]: 85.4% and 84.97%
Population Hoechst High Intensity Objects (%) [1]: 0%
Population Membrane Permeable-Phenotype (%) [1]: 0.65% and 3.85%
Population Mitochondria Different-Phenotype (%) [1]: 0.32% and 9.23%
Population Mitotic Cells (%) [1]: 72.09% and 47.37%
Population Normal (%) [1]: 100%
Population Pyknosed Nuclei (%) [1]: 11.85% and 12.42%
Population Tubulin-Different-Phenotype (%) [1]: 1.29% and 0%
Total Cell Count [1]: 363 and 153
Population Apoptotic (%) [2]: 43% and 36.73%
Population Fragmented Nuclei (%) [2]: 6.56% and 13.38%
Population Healthy Nuclei (%) [2]: 60.66% and 52.11%
Population Hoechst High Intensity Objects (%) [2]: 0% and 0.7%
Population Membrane Permeable-Phenotype (%) [2]: 1.62% and 5.41%
Population Mitochondria Different-Phenotype (%) [2]: 0% and 14.86%
Population Mitotic Cells (%) [2]: 57% and 63.27%
Population Normal (%) [2]: 100% and 99.3%
Population Pyknosed Nuclei (%) [2]: 32.79% and 34.51%
Population Tubulin-Different-Phenotype (%) [2]: 2.16% and 2.7%
Total Cell Count [2]: 305 and 143
Population Apoptotic (%) [3]: 38.27% and 55.56%
Population Fragmented Nuclei (%) [3]: 5.31% and 3.57%
Population Healthy Nuclei (%) [3]: 73.21% and 75%
Population Hoechst High Intensity Objects (%) [3]: 0%
Population Membrane Permeable-Phenotype (%) [3]: 0.72% and 3.17%
Population Mitochondria Different-Phenotype (%) [3]: 0% and 7.94%
Population Mitotic Cells (%) [3]: 61.73% and 44.44%
Population Normal (%) [3]: 100%
Population Pyknosed Nuclei (%) [3]: 21.49% and 21.43%
Population Tubulin-Different-Phenotype (%) [3]: 1.81% and 0%
Total Cell Count [3]: 377 and 168
Population Apoptotic (%) [4]: 50.29% and 58.51%
Population Fragmented Nuclei (%) [4]: 11.38% and 13.89%
Population Healthy Nuclei (%) [4]: 28.28% and 20.83%
Population Hoechst High Intensity Objects (%) [4]: 0.34% and 1.37%
Population Membrane Permeable-Phenotype (%) [4]: 4.88% and 10%
Population Mitochondria Different-Phenotype (%) [4]: 0% and 10%
Population Mitotic Cells (%) [4]: 49.71% and 41.49%
Population Normal (%) [4]: 99.66% and 98.63%
Population Pyknosed Nuclei (%) [4]: 60.34% and 65.28%
Population Tubulin-Different-Phenotype (%) [4]: 10.98% and 3.33%
Total Cell Count [4]: 291 and 146
Population Apoptotic (%) [5]: 55.84% and 65.43%
Population Fragmented Nuclei (%) [5]: 5.53% and 3.43%
Population Healthy Nuclei (%) [5]: 57.45% and 50.29%
Population Hoechst High Intensity Objects (%) [5]: 0.24% and 0.57%
Population Membrane Permeable-Phenotype (%) [5]: 4.6% and 11.36%
Population Mitotic Cells (%) [5]: 44.16% and 34.57%
Population Normal (%) [5]: 99.76% and 99.43%
Population Pyknosed Nuclei (%) [5]: 37.02% and 46.29%
Population Tubulin-Different-Phenotype (%) [5]: 11.3% and 13.64%
Total Cell Count [5]: 417 and 176
Population Apoptotic (%) [6]: 69.51% and 86%
Population Fragmented Nuclei (%) [6]: 9.83% and 10.61%
Population Healthy Nuclei (%) [6]: 14.58% and 13.64%
Population Hoechst High Intensity Objects (%) [6]: 0.34% and 0%
Population Membrane Permeable-Phenotype (%) [6]: 27.91% and 11.11%
Population Mitochondria Different-Phenotype (%) [6]: 0% and 5.56%
Population Mitotic Cells (%) [6]: 30.49% and 14%
Population Normal (%) [6]: 99.66% and 100%
Population Pyknosed Nuclei (%) [6]: 75.59% and 75.76%
Population Tubulin-Different-Phenotype (%) [6]: 58.14% and 50%
Total Cell Count [6]: 296 and 132
